Results as given in ChEMBL document CHEMBL1137262, “Design and synthesis of APTCs (aminopyrrolidinetricarboxylic acids): identification of a new group III metabotropic glutamate receptor selective agonist” (Bioorg Med Chem Lett, 2006).

What was measured:
Type in all cases: functional, cell-based
[1] = biological target: Metabotropic glutamate receptor 4 (Rattus norvegicus, UniProt P31423); assay: (§1) Activity at rat mGluR4 receptor measured as intracellular calcium concentration in HEK293 cells
Summary of the method: (§2)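 HEK293 cells were transfected with the indicated receptor, seeded on polyornithine-coated plates and cultured 24 h. Fluorescence (ex 485/em 525 nm) was read every 1.5 s for 60 s after compound addition. Agonism was scored versus basal signal. Dose–response curves were fitted; means of three experiments in triplicate.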

[2] = biological target: Metabotropic glutamate receptor 2 (Rattus norvegicus, UniProt P31421); assay: Activity at rat mGluR2 receptor measured as intracellular calcium concentration in HEK293 cells; summary of the method: as §2
[3] = biological target: Metabotropic glutamate receptor 8 (Rattus norvegicus, UniProt P70579); assay: (§3) Activity at rat mGluR8 receptor measured as intracellular calcium concentration in HEK293 cells; summary of the method: as §2
[4] = biological target: Metabotropic glutamate receptor 6 (Rattus norvegicus, UniProt P35349); assay: Activity at rat mGluR6 receptor measured as intracellular calcium concentration in HEK293 cells; summary of the method: as §2
[5] = biological target: Metabotropic glutamate receptor 7 (Rattus norvegicus, UniProt P35400); assay: Activity at rat mGluR7 receptor measured as intracellular calcium concentration in HEK293 cells; summary of the method: as §2
[6] = biological target: Metabotropic glutamate receptor 5 (Rattus norvegicus, UniProt P31424); assay: Activity at rat mGluR5 receptor measured as intracellular calcium concentration in HEK293 cells; summary of the method: as §2
[7] = biological target: Metabotropic glutamate receptor 4 (Rattus norvegicus) (UniProt P31423); assay: Activity at rat mGluR4 receptor measured as intracellular calcium concentration in HEK293 cells relative to glutamate
[8] = biological target: Metabotropic glutamate receptor 8 (Rattus norvegicus) (UniProt P70579); assay: as §3; details: filed as partial agonist; summary of the method: as §2
[9] = biological target: Metabotropic glutamate receptor 8 (Rattus norvegicus) (UniProt P70579); assay: Activity at rat mGluR8 receptor measured as intracellular calcium concentration in HEK293 cells relative to glutamate
[10] = biological target: Metabotropic glutamate receptor 1 (Rattus norvegicus, UniProt P23385); assay: Activity at rat mGluR1 receptor measured as intracellular calcium concentration in HEK293 cells; summary of the method: as §2
[11] = biological target: Metabotropic glutamate receptor 4 (Rattus norvegicus) (UniProt P31423); assay: Activity against rat mGluR4 receptor measured as intracellular calcium concentration in HEK293 cells at 450 uM; details: filed as agonist
[12] = biological target: Metabotropic glutamate receptor 4 (Rattus norvegicus) (UniProt P31423); assay: as §1; details: filed as agonist; summary of the method: as §2

Sequence of Metabotropic glutamate receptor 4 (Rattus norvegicus) (P31423 whole entry): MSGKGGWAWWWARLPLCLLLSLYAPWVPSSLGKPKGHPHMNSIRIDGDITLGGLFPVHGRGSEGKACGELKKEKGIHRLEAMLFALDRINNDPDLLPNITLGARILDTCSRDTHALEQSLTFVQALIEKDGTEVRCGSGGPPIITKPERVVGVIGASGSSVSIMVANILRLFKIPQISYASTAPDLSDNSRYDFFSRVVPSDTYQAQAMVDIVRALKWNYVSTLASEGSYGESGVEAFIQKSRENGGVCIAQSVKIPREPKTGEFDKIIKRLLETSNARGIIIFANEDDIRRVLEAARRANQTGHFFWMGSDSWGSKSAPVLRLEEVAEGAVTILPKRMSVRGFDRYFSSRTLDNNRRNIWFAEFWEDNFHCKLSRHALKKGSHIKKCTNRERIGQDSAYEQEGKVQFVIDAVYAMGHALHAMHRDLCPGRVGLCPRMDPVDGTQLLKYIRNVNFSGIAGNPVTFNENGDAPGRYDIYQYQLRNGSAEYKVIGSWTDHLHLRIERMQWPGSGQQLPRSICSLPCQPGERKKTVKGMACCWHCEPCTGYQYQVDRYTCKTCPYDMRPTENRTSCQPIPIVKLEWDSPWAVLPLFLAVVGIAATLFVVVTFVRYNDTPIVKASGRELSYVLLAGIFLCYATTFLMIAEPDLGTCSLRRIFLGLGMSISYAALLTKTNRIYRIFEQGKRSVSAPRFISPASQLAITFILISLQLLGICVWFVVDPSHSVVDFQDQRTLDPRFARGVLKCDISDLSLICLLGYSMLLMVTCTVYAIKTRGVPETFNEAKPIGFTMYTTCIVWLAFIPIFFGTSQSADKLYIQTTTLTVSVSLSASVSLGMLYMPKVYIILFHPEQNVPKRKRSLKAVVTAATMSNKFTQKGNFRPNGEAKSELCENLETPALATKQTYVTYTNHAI
Sequence of Metabotropic glutamate receptor 6 (P35349 whole entry): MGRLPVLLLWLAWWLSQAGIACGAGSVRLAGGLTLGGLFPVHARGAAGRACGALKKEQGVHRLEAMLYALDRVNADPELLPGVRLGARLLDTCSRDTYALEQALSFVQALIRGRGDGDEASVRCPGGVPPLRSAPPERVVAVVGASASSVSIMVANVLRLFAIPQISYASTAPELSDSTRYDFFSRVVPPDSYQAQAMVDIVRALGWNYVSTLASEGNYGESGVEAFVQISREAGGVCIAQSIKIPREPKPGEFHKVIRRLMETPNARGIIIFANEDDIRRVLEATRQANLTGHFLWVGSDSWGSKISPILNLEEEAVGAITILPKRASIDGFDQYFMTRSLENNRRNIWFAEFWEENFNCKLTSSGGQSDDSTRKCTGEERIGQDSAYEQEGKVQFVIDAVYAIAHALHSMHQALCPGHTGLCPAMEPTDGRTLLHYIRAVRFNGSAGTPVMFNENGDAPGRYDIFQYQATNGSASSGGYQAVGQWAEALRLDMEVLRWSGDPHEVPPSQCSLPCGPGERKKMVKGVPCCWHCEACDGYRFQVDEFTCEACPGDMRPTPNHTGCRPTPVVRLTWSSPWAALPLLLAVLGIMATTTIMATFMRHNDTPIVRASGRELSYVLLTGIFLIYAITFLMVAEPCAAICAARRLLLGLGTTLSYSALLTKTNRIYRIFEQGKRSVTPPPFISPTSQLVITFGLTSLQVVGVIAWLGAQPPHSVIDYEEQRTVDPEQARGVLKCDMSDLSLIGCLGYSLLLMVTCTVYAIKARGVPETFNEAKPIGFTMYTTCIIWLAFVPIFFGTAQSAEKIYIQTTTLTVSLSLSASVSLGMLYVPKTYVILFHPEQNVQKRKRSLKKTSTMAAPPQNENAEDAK
Sequence of Metabotropic glutamate receptor 8 (Rattus norvegicus) (P70579 whole entry): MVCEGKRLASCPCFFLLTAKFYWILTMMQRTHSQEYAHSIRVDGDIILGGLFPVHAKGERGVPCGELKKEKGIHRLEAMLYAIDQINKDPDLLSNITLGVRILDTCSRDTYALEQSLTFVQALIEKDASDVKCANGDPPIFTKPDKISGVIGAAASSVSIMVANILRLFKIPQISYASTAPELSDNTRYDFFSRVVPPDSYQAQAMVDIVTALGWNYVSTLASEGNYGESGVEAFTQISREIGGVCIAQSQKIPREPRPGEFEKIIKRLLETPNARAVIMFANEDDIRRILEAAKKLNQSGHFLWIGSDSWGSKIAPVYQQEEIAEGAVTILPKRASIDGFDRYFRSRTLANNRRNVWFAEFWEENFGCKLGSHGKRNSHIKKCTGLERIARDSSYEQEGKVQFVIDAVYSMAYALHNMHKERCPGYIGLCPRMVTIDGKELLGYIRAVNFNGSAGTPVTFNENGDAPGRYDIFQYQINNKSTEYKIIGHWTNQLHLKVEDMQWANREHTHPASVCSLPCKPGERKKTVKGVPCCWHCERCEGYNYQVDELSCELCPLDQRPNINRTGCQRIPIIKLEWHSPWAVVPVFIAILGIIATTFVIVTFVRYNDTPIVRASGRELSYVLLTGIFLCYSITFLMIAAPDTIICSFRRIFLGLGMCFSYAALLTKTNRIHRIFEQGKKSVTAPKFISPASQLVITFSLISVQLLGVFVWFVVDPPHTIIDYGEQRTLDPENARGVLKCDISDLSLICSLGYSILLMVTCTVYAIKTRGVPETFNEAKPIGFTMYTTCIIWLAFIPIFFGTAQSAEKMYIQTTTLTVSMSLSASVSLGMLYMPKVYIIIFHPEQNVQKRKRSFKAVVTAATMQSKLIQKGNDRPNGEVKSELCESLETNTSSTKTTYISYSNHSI
Sequence of Metabotropic glutamate receptor 8 (P70579 whole entry): as above
Sequence of Metabotropic glutamate receptor 2 (P31421 whole entry): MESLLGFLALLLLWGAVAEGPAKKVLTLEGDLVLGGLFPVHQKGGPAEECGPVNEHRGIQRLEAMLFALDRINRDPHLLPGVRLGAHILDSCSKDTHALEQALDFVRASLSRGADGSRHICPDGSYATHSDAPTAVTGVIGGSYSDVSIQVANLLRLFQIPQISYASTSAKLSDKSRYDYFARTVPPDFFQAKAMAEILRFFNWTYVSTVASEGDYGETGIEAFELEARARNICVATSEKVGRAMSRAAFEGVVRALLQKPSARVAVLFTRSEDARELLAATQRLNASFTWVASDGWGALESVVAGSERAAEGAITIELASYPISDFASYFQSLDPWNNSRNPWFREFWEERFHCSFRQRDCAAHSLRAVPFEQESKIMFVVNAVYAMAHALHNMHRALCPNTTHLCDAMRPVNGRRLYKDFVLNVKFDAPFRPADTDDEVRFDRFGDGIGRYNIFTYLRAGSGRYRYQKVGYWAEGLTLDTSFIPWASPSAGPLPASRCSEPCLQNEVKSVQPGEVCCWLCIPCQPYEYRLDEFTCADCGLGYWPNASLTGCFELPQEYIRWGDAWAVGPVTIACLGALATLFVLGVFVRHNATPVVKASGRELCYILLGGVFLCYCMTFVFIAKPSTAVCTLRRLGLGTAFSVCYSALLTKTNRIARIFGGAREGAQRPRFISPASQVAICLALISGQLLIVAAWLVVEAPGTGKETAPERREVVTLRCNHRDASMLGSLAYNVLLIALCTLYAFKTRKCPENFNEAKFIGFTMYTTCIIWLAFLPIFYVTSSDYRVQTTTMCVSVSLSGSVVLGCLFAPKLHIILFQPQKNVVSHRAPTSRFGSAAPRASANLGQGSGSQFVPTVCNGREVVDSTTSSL
Sequence of Metabotropic glutamate receptor 5 (P31424 whole entry): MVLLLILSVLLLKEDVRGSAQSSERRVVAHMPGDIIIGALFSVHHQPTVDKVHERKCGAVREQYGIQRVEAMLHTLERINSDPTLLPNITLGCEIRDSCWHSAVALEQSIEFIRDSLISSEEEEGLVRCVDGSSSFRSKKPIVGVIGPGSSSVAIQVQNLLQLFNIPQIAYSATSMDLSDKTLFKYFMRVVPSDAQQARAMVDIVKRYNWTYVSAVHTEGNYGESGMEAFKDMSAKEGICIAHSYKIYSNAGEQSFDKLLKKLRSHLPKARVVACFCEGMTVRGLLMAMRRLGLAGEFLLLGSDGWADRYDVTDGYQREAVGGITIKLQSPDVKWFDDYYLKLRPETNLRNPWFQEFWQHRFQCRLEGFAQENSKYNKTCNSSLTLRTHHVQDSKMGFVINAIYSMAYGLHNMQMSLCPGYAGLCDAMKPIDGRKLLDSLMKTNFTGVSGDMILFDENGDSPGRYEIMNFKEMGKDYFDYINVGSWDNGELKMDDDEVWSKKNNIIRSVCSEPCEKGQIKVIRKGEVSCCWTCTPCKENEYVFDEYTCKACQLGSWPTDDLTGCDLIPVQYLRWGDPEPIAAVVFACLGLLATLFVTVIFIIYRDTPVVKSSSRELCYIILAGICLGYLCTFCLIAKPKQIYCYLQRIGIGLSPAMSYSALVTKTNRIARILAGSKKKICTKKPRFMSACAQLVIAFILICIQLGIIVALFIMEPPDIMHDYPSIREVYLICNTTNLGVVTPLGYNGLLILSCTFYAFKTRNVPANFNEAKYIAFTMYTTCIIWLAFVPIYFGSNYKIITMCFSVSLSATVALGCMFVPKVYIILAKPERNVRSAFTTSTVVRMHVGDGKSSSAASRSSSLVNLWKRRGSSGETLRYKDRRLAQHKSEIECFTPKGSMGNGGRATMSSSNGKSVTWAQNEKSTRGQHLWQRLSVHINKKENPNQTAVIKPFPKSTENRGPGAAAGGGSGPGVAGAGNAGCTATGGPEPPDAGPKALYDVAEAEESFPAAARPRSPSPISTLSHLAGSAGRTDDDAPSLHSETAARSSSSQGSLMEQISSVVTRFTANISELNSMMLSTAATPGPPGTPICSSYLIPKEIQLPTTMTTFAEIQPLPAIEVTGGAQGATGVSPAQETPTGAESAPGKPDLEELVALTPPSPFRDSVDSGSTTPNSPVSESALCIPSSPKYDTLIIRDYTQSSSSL
Sequence of Metabotropic glutamate receptor 4 (P31423 whole entry): as the sequence (P31423 whole entry) above

Compound	EC50 [1] [µM]	EC50 [2] [µM]	EC50 [3] [µM]	EC50 [4] [µM]	EC50 [5] [µM]	EC50 [6] [µM]	Emax [7] [%]	Activity [8]	Emax [9] [%]	EC50 [10] [µM]	Activity [11]	Activity [12]
N[C@@]1(C(=O)O)C[C@H](C(=O)O)[C@H](C(=O)O)C1	7.2	> 1000	10.1	18.4	1200	> 1000	–	–	–	–	–	–
N[C@@]1(C(=O)O)C[C@@H](C(=O)O)N(C(=O)/C=C/C(=O)O)C1	48.3	> 5000	56.2	378	–	> 5000	75	Partial agonist	36	> 5000	Agonist	Agonist
